In ChEMBL document CHEMBL1782034, “Design, synthesis and biological evaluation of novel substituted benzoylguanidine derivatives as potent Na+/H+ exchanger inhibitors” (Bioorg Med Chem Lett, 2009):
Calls of active or inactive are those of the source.

How the values were obtained:
Rattus norvegicus [1] = test: Cardioprotective activity against ischemia-reperfusion injury in iv dosed Sprague-Dawley rat assessed as decrease in malondialdehyde; assay type: functional, organism-based
How it was run: (§1)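 Rats undergo 45 min coronary artery occlusion followed by 90 min reperfusion. Compound is given iv 5 min before reperfusion at 1, 0.5 or 0.25 mg/kg. Prepared serum is assayed for CK, LDH and SOD activities and MDA content as injury indicators, versus sham and model groups.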

Rattus norvegicus [2] = test: Cardioprotective activity against ischemia-reperfusion injury in iv dosed Sprague-Dawley rat assessed as increase in SOD activity in serum; assay type: functional, organism-based; how it was run: as §1
Rattus norvegicus [3] = test: Cardioprotective activity against ischemia-reperfusion injury in Sprague-Dawley rat assessed as decrease in myocardial infarct size at 1 mg/kg, iv; assay type: functional, organism-based; set-up: dose 1 mg/kg; details: Myocardium
How it was run: (§2)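 In vivo rat model: coronary artery ligated 45 min, then the ligature is loosened for 90 min of reperfusion. Compound is given as an iv bolus 5 min before reperfusion at 1, 0.5 or 0.25 mg/kg. Infarct size is expressed as a percentage of left ventricle area (IS/LV%). n = 8; compared against sham and model groups.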

Rattus norvegicus [4] = test: Cardioprotective activity against ischemia-reperfusion injury in Sprague-Dawley rat assessed as decrease in creatine kinase release at 1 mg/kg, iv; assay type: functional, organism-based; set-up: dose 1 mg/kg; how it was run: as §1
Rattus norvegicus [5] = test: Cardioprotective activity against ischemia-reperfusion injury in Sprague-Dawley rat assessed as decrease in LDH release at 1 mg/kg, iv; assay type: functional, organism-based; set-up: dose 1 mg/kg; how it was run: as §1
Rattus norvegicus [6] = test: Cardioprotective activity against ischemia-reperfusion injury in Sprague-Dawley rat assessed as decrease in malondialdehyde at 1 mg/kg, iv; assay type: functional, organism-based; set-up: dose 1 mg/kg; how it was run: as §1
Rattus norvegicus [7] = test: Cardioprotective activity against ischemia-reperfusion injury in Sprague-Dawley rat assessed as increase in SOD activity in serum at 1 mg/kg, iv; assay type: functional, organism-based; set-up: dose 1 mg/kg; how it was run: as §1
Rattus norvegicus [8] = species on record: Rattus norvegicus; test: Cardioprotective activity against Langendorff perfused Sprague-Dawley rat heart assessed as increase in coronary flow at 2 to 50 uM; assay type: functional, organism-based
How it was run: (§3)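 Isolated hearts are equilibrated 20 min, perfused at a low rate (0.5 ml/min) for 30 min with compound in the perfusate, then reperfused 30 min. Coronary flow at the start and at the end of reperfusion is expressed as a ratio to the end-of-equilibration value. n = 10.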

Rattus norvegicus [9] = species on record: Rattus norvegicus; test: Cardioprotective activity against Langendorff perfused Sprague-Dawley rat heart assessed as increase in ATP content in homogenates at 2 to 50 uM; assay type: functional
How it was run: (§4)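 Isolated rat hearts: 20 min equilibration, then 30 min low-rate perfusion (0.5 ml/min), then 30 min reperfusion. Drug is added to the perfusate during the low-rate period only. After reperfusion, the heart tissue homogenate is assayed for Na+-K+ ATPase activity, lactate (LD) content and ATP content. n = 10; compared against sham and model groups.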

Rattus norvegicus [10] = species on record: Rattus norvegicus; test: Cardioprotective activity against Langendorff perfused Sprague-Dawley rat heart assessed as increase in […]-K+ ATPase activity in homogenates at 2 to 50 uM; assay type: functional; how it was run: as §4
Rattus norvegicus [11] = species on record: Rattus norvegicus; test: Cardioprotective activity against Langendorff perfused Sprague-Dawley rat heart assessed as decrease in lactic acid content in homogenates at 2 to 50 uM; assay type: functional; how it was run: as §4
Rattus norvegicus [12] = species on record: Rattus norvegicus; test: Cardioprotective activity against Langendorff perfused Sprague-Dawley rat heart assessed as increase in myocardial energy metabolism; assay type: functional, organism-based; how it was run: as §4
Rattus norvegicus [13] = species on record: Rattus norvegicus; test: Cardioprotective activity against Langendorff perfused Sprague-Dawley rat heart assessed as increase in relaxing coronary artery at 10 uM; assay type: functional, organism-based; how it was run: as §3
Rattus norvegicus [14] = species on record: Rattus norvegicus; test: Cardioprotective activity against Langendorff perfused Sprague-Dawley rat heart assessed as increase in relaxing coronary artery at 50 uM; assay type: functional, organism-based; how it was run: as §3
Rattus norvegicus [15] = test: Cardioprotective activity against ischemia-reperfusion injury in iv dosed Sprague-Dawley rat assessed as decrease in myocardial infarct size; assay type: functional, organism-based; details: Myocardium; how it was run: as §2
Rattus norvegicus [16] = test: Cardioprotective activity against ischemia-reperfusion injury in iv dosed Sprague-Dawley rat assessed as decrease in creatine kinase release; assay type: functional, organism-based; how it was run: as §1
Rattus norvegicus [17] = test: Cardioprotective activity against ischemia-reperfusion injury in iv dosed Sprague-Dawley rat assessed as decrease in LDH release; assay type: functional, organism-based; how it was run: as §1
Rattus norvegicus [18] = species on record: Rattus norvegicus; test: Cardioprotective activity against Langendorff perfused Sprague-Dawley rat heart assessed as increase in myocardial energy metabolism at 10 uM; assay type: functional, organism-based; how it was run: as §4

Measured: Activity

COc1ccc(CN2CCN(Cc3ccc(C(=O)N=C(N)N)cc3[N+](=O)[O-])CC2)c(OC)c1OC
active: Rattus norvegicus [1] Dose-dependent effect | Rattus norvegicus [2] Dose-dependent effect | Rattus norvegicus [3] | Rattus norvegicus [4] | Rattus norvegicus [5] | Rattus norvegicus [6] | Rattus norvegicus [7] | Rattus norvegicus [8] | Rattus norvegicus [9] | Rattus norvegicus [10] | Rattus norvegicus [11] | Rattus norvegicus [12] Dose-dependent effect | Rattus norvegicus [13] | Rattus norvegicus [14] | Rattus norvegicus [15] Dose-dependent effect | Rattus norvegicus [16] Dose-dependent effect | Rattus norvegicus [17] Dose-dependent effect

CC(C)c1ccc(C(=O)N=C(N)N)cc1S(C)(=O)=O
active: Rattus norvegicus [3] | Rattus norvegicus [4] | Rattus norvegicus [5] | Rattus norvegicus [6] | Rattus norvegicus [7] | Rattus norvegicus [18] | Rattus norvegicus [13]
